# Screening data: PubChem, several laboratories
# NPY-Y1 PAM-ag = NPY-Y1 receptor potentiators or agonists, primary screen, cell-based; Neuropeptide Y receptor type 1 (Homo sapiens), P25929; NPY-Y1 expressing cells, potentiator/agonist activation; activation, % at 3.6 µM; 220,000 tested, 0.37% active; AID 1304, 2008; in the data active = activation above about 33%, passing the limit was not always enough;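 also: cells stimulated with NPY at EC10 then isoproterenol at EC100; 0% = low agonist plus stimulus and 100% = saturating agonist plus stimulus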
# NPY2 pot ag = NPY-Y2 potentiators or agonists, primary screen, cell-based. Neuropeptide Y receptor type 2 (Homo sapiens), P49146. cells expressing NPY-Y2, potentiator/agonist read-out. activation, % at 3.6 µM. 220,000 tested, 0.45% active. AID 1359, 2008; in the data active = activation above about 27%;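 also: cells stimulated with NPY near EC25 plus isoproterenol at EC100; 0% = vehicle plus submaximal agonist and 100% = vehicle plus saturating agonist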
# Furin inhibitor = human furin inhibitors, primary screen, biochemical, fluorescence intensity; P09958; purified furin, fluorogenic substrate cleavage; inhibition, % at 20 µM or 30 µM; 220,000 tested, 0.061% active; in the data active = inhibition above about 25%
# Target sequence (P09958 108-714 limits assumed): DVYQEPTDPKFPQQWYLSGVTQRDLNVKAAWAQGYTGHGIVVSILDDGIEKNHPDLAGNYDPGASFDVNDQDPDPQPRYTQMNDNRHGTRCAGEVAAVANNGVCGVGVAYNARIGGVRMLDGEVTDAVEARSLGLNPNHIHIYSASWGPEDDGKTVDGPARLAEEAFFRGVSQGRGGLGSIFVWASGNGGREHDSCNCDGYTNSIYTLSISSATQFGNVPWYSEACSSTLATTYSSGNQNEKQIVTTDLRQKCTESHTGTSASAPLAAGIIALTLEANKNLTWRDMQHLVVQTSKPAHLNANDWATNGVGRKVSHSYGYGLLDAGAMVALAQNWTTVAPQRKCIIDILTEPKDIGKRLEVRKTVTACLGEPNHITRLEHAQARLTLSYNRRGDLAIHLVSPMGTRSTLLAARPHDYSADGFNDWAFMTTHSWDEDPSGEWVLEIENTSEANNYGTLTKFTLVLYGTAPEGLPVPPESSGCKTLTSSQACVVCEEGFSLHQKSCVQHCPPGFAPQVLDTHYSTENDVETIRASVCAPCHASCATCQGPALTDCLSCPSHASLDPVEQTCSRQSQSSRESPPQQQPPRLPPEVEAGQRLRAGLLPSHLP
# NPY-Y1 antag = NPY-Y1 receptor antagonists, primary screen, cell-based; AID 1040, 2008; inhibition, % at 3.6 µM; Neuropeptide Y receptor type 1 (Homo sapiens), P25929; 200,000 tested, 1% active; HEK293-CNG Y1 cells, membrane potential fluorescence; NPY at EC95, then isoproterenol;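 active = inhibition above the campaign mean inhibition of all tested compounds plus 3 SD, cut at about 20% in these data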;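 also: 0% = DMSO wells given NPY plus isoproterenol and 100% = isoproterenol alone without NPY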
#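 Material: Y1- and CNG-channel-expressing HEK293 cells / Probe or stimulus: NPY 25 nM then isoproterenol 1 µM plus Ro 20-1724 25 µM / Doses: 3.6 µM single dose, DMSO 0.4% / Schedule: compound incubation 1 h at room temperature, readout 45 min post-stimulation / Signal: membrane potential fluorescence / Benchmarks: isoproterenol-only wells as full block versus NPY-plus-isoproterenol wells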
# NPY Y2 blocker = NPY-Y2 receptor antagonists, primary screen, cell-based; Neuropeptide Y receptor type 2 (Homo sapiens), P49146; NPY-Y2 expressing cells, antagonist mode; inhibition, % at 2.7 µM; 140,000 tested, 0.99% active; AID 793, 2007; in the data active = inhibition above about 17%;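 also: 0% = vehicle with agonist challenge and 100% = reference antagonist with challenge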
# KCC2 mod = KCC2 cotransporter modulators, thallium flux, primary screen, cell-based, HEK293 KCC2, FluoZin-2 fluorescence, MLSMR; KCC2 cells, thallium flux FluoZin-2 fluorescence; AID 1456, 2008; Solute carrier family 12 member 5 (Homo sapiens), Q9H2X9; B-score of Tl+ flux slope (higher = more flux/activation; lower = inhibition) at 10 µM; 190,000 tested, 2.2% active;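 active = thallium flux slope and its plate-corrected score both differing from the plate sample mean at a set confidence after two filtering rounds, in either direction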;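 also: slope of fluorescence scaled to starting intensity during 10 to 20 s after thallium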
# KCC2 secondary = KCC2 modulators in sodium-free buffer, confirmation, cell-based, HEK293 KCC2, thallium flux, secondary assay; shares compounds with KCC2 mod; FluoZin2 fluorescence; hits give high values; normalised thallium flux (F/F0 slope) at 10 µM; 3,700 tested, 15% active;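 active = thallium flux slope above the same plate's solvent-only control mean plus 3 SD; inconclusive = the two replicate wells disagree; inactive = no significant difference from solvent-only control wells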
# KCC2 bumet counter = thallium flux persisting under bumetanide in KCC2 cells, confirmation, counter-screen for KCC2 modulator project, cell-based, HEK293 KCC2, FluoZin2, secondary assay 3. shares compounds with KCC2 mod. 3,700 tested, 49% active. HEK293-KCC2 + bumetanide/ouabain; hits give high values. normalized thallium flux at 10 µM;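 active = thallium entry rate above the same plate's blocked-transporter control wells by more than 3 SD; inconclusive = the two repeat wells disagree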;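 also: raw slope of fluorescence over initial fluorescence between 10 and 20 s after thallium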
# KCC2 secondary2 = KCC2 modulators without ouabain present, confirmation, cell-based, HEK293 KCC2, thallium flux, FluoZin2, secondary assay 2; shares compounds with KCC2 mod; thallium flux FluoZin2 fluorescence; actives lie on both sides; F/F0 rise rate, 10–20 s post-thallium; normalized thallium flux at 10 µM; 3,700 tested, 23% active; AID 1715, 2009;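 active = thallium flux slope more than 3 SD above or below the plate's solvent-only control mean, mostly below; inconclusive = the two repeat wells disagreed; inactive = no significant shift from solvent-only controls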;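 also: raw slope with 0.1% DMSO as baseline and bumetanide as block control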
# HEK counter1 = thallium flux modulation in parental HEK cells, confirmation, counter-screen for KCC2 modulator project, cell-based, counterscreen 1; shares compounds with KCC2 mod; HEK293 parental cells, thallium flux FluoZin2, ouabain; baseline-ratio fluorescence slope, 10–20 s after thallium; thallium flux rate (normalised fluorescence) at 10 µM; 3,700 tested, 46% active; AID 1716, 2009;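 active = thallium flux rate significantly above the same plate's solvent-only control wells, beyond their mean plus 3 SD; inconclusive = the two replicate wells gave conflicting results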
# KCC2 retest ouab = KCC2 inhibitors and activators, ouabain retest, confirmation, HEK-KCC2 cells | shares compounds with KCC2 mod | HEK293-KCC2, thallium flux FluoZin2 fluorescence; bidirectional: low = inhibitor, high = activator | raw Tl+ flux slope (below DMSO = inhibition, above = activation) at 10 µM | 3,700 tested, 48% active | AID 1717, 2009;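 active = thallium flux slope beyond 3 SD from same-plate DMSO control mean in most replicates, usually higher, sometimes lower; inconclusive = repeat tests gave conflicting results; inactive = no significant difference from controls in most replicates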;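 also: slope of initial-normalized fluorescence between seconds 10 and 20 after thallium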
# HEK293 Tl flux2 = native HEK Tl+ uptake effects, second counter-screen – HEK cells, counterscreen 2, counter-screen for KCC2 modulator project, confirmation | shares compounds with KCC2 mod | HEK293 parental, thallium flux FluoZin-2 fluorescence slope | thallium flux slope at 10 µM | 3,700 tested, 33% active | AID 1718, 2009;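 active = thallium flux slope above the same plate's solvent-control mean plus 3 SD in both duplicate wells; inconclusive = duplicate wells that disagreed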;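 also: run without ouabain in cells lacking the KCC2 cotransporter; slope of fluorescence scaled to its starting value between 10 and 20 s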
# Starred values were filed as active, the others as inactive; ? = inconclusive; . = no result shown. Shown are actives, neighbours in structure and some others; about 3.7% of the full set was active somewhere.
SMILES,NPY-Y1 PAM-ag,NPY2 pot ag,Furin inhibitor,NPY-Y1 antag,NPY Y2 blocker,KCC2 mod,KCC2 secondary,KCC2 bumet counter,KCC2 secondary2,HEK counter1,KCC2 retest ouab,HEK293 Tl flux2
CC(C)(C)n1nnnc1C(c1cccs1)N(Cc1cccnc1)Cc1ccco1 (stereo unspecified),9,2,-26,9,5,-1.5,.,.,.,.,.,.
CCOC(=O)C1=C(NC(=S)NC(=O)c2ccccc2)c2ccccc2CC1(C)CC (stereo unspecified),-13,-4,8,6,3,5.6*,?,0.033*,0.036,0.015*,?,0.011
COc1cc(C(=O)NCCc2cn3ccc(C)cc3n2)cc(OC)c1OC,-7,6,-17,0,2,-3.4*,?,?,0.034,0.0077,0.023,0.01
c1ccc2c(c1)[nH]c1c(N3CCC4(CC3)OCCO4)ncnc12,-13,0,-2,5,3,.,0.0061,0.0049,0.032,0.0078,0.018,0.012
COc1cc(NC(=O)c2ccc([N+](=O)[O-])cc2)ccc1NC(=O)C(C)C,-11,-19,-29,0,.,0.83,.,.,.,.,.,.
Clc1ccccc1Cc1noc(CN2CCCCC2CCc2ccccn2)n1 (stereo unspecified),1,5,-21,0,.,-0.81,.,.,.,.,.,.
O=C(Nc1nccs1)c1ccc(S(=O)(=O)NCc2cccs2)cc1,4,16,-41,-3,-2,-0.92,.,.,.,.,.,.
COC(=O)C(Cc1ccc(O)cc1)NC(=O)c1ccccc1OC (stereo unspecified),-19,1,-14,0,4,-5.2*,0.0089,?,0.031,0.0085,0.018,0.011
S=c1[nH]nc(-c2ccc(Br)cc2)n1Cc1ccccc1,-10,0,-1,-1,.,24*,0.011,0.027*,0.035,0.026*,0.029*,?
O=C(NCC1CCCO1)C(c1cccs1)N(C(=O)c1ccc(-c2ccccc2)[nH]1)C1CCCC1 (stereo unspecified),-10,0,-9,8,6,-5.7*,0.01,0.0064,?,0.0068,0.015*,0.011
CCc1nc(NCCCCCO)c2nnn(Cc3ccccc3F)c2n1,-8,4,-22,0,1,0.81,.,.,.,.,.,.
COc1cccc(Cn2cnc3c(NS(=O)(=O)c4cc(Cl)ccc4Cl)c(C)c(C)cc32)c1,3,-9,-7,3,6,.,0.0091,0.0091*,0.031,?,0.026,?
CCCn1c2c(c(=N)c3c1CCC3)CCC2,-14,-24,-21,.,.,-0.12,.,.,.,.,.,.
CCOC(=O)N1CCC(N(CCN(C)C)C(=S)Nc2ccc(Oc3ccccc3)cc2)CC1,9,-5,-16,3,.,-0.72,.,.,.,.,.,.
Cc1cccc(C(=O)Nc2nnc(-c3cccnc3)o2)c1,6,3,-18,-4,.,4.6*,0.0059,0.0093*,0.03,0.0099*,0.02,?
S=c1[nH]cnc2scc(-c3ccc(Cl)cc3)c12,8,-6,-3,.,.,181*,0.063*,0.17*,0.058*,?,0.12*,0.062*
O=S(=O)(NC(=S)NC1CCCCC1)c1ccc(Cl)cc1,-3,-21,-25,3,.,11*,0.017,0.02*,0.032,0.02*,0.025*,0.022*
Nc1cc(S(=O)(=O)N2CCCCC2)ccc1Oc1ccc(Cl)cc1,-4,-15,-19,3,.,-0.27,.,.,.,.,.,.
CCCCc1ccc(N/C(N)=N/c2nc(C)cc(C)n2)cc1,6,2,-20,.,.,-3.7,.,.,.,.,.,.
CN(C)c1ccc(/C=N/NC(=O)c2ccccc2O)o1,-5,-4,-17,-2,.,5.1*,0.01,?,0.033,0.011*,0.02,0.012
O=[N+]([O-])c1cc(S(=O)(=O)Nc2cccc(C(F)(F)F)c2)ccc1-n1nnc2ccccc21,5,-14,-14,11,9,-3.2*,0.007,0.0056,0.03,0.0073,0.015*,?
COc1ccc(C(=O)c2c(C)oc3ccc(O)c(CN4CCOCC4)c23)cc1,-4,2,-24,-2,3,-0.55,.,.,.,.,.,.
O=C(COc1ccccc1)NNC(=S)NC(=O)c1ccccc1,7,-8,-33,3,.,18*,0.007,0.045*,0.05*,0.039*,0.043*,0.041*
O=C(NC(=S)NCCC1=CCCCC1)c1ccccc1Br,0,-8,-15,9,.,46*,?,0.041*,0.048*,0.039*,0.043*,0.025*
O=C(O)c1cc([N+](=O)[O-])ccc1NCc1ccccc1,-8,-38,4,3,.,-5.3*,0.0099,0.0073,0.025*,0.0068,?,0.01
O=C(O)c1ccccc1-c1ccccc1C(=O)Nc1ccc(-c2nc3cc(Cl)ccc3o2)cc1,13,19,-10,.,.,-3.7*,0.0075,0.0048,0.019*,0.0077,0.012*,0.01
O=c1ccc2ccc(OCc3nnc(-c4ccccc4Br)o3)cc2o1,-31,-6,-13,6,13,.,.,.,.,.,.,.
COc1ccc(OC)c2sc(NNC(=O)COc3ccccc3)nc12,8,4,4,3,.,3.4*,0.0074,0.012*,0.031,0.011*,?,0.013*
